Source: PubChem (several laboratories)
In the library only some 1.8% were active in any assay of this set; here they are far more common.
Apaf1 inhib = blocks human Apaf-1 apoptosome activity | reconstituted apoptosome caspase-3 activity, DEVD-Rh110 fluorescence | inhibition, % at 20 µM | hit rate 0.71% among 330,000 | O14727; active = inhibition of at least 40% at 20 µM;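 note: plate controls were DMSO wells for no effect and DEVD-CHO caspase inhibitor wells for full effect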
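detection = Rh110 fluorescence intensity | test system = biochemical Apaf-1 apoptosome reconstitution | also added = cytochrome c and DEVD-Rh110 substrate | schedule = 30 min plus 50 min, RT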
GSTO1 inh = GSTO1 inhibition, counter-screen for RBBP9 inhibitors | recombinant GSTO1, activity-based probe fluorescence polarization | inhibition, % at 5.96 µM | hit rate 1.1% among 300,000;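 active = inhibition above the campaign mean inhibition plus 3 SD, cut at about 35% in these data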;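 note: 0% = GSTO1-1 with DMSO and 100% = wells lacking GSTO1-1 enzyme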
Fh CTSL1 inh = cathepsin L1 inhibition, PFM18AAP counter-screen; AID 1906; recombinant F. hepatica cathepsin L1, Z-Leu-Arg-MCA fluorescence; inhibition, % at 5.96 µM; hit rate 0.49% among 300,000;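 active = inhibition above the mean of all tested compounds plus 3 SD, set per screening campaign, cut at about 17% in these data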;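 note: 0% = plate median of test compound wells and 100% = 1 µM Z-Phe-Ala-diazomethylketone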
PAD4 inh = inhibitors of human PAD4 | Q9UM07 | recombinant PAD4, RCA probe fluorescence polarization | inhibition, % at 6.36 µM | hit rate 0.41% among 330,000 | AID 485272;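 active = percent inhibition above a cutoff equal to the mean of all tested compounds plus 3 SD, cut at about 15% in these data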;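 note: 0% = PAD4 with RCA probe and DMSO and 100% = probe without PAD4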
Target sequence (Q9UM07 whole entry, looked up): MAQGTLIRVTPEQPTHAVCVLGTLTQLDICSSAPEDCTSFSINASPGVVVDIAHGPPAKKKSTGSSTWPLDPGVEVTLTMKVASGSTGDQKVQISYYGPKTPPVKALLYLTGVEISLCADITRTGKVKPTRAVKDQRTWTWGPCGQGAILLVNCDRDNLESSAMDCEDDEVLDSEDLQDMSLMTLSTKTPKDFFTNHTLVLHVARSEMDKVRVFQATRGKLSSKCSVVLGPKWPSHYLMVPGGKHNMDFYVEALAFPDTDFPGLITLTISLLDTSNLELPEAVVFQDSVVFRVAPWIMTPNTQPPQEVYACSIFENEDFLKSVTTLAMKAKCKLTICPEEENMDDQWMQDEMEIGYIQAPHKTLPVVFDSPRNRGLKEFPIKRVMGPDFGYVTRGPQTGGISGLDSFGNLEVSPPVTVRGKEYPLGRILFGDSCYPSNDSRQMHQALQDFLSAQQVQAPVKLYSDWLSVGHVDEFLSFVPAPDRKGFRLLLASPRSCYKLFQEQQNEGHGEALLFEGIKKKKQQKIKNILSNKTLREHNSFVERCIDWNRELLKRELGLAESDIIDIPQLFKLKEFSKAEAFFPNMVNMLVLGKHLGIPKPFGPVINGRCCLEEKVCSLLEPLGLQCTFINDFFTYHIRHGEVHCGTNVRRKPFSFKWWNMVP
TDP2 inh = TDP2 (human) inhibition, absorbance primary screen; O95551; recombinant TDP2, T5PNP hydrolysis, p-nitrophenol absorbance 415 nm; inhibition, % at 12.8 µM; hit rate 0.34% among 370,000; AID 720702;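 active = inhibition above the mean of all tested compounds plus 3 SD, set per campaign, cut at about 25% in these data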;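 note: 0% = DMSO with enzyme and 100% = buffer with substrate but no TDP2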
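System – recombinant human TDP2 · Amount – 120 nM TDP2 per well · Buffer or medium – Mg2+-containing Tris-HCl buffer, pH 7.5 · Reagent – T5PNP substrate, 5 mM · Dosing – 12.8 µM single point, 1% DMSO · Incubation – 2 h at 37 °C · Measured by – epi absorbance · Read-out basis – percent inhibition · Benchmarks – high control without enzyme, low control DMSO plus TDP2 · Repeats – singlicate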
Apaf-1 inh conf2 = Apaf-1 inhibition, single-dose confirmed; shares compounds with Apaf1 inhib; reconstituted apoptosome, caspase-3 DEVD-Rh110 fluorescence; inhibition, % at 20 µM; hit rate 25% among 1,800;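 active = mean inhibition of at least 40% at 20 µM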;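 note: plate controls were DMSO wells for no effect and DEVD-CHO caspase inhibitor control wells for full effect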
Rh110 interf inh = Rh110 signal interference in Apaf-1 inhibitor counter-screen. shares compounds with Apaf1 inhib. Rh110 fluorescence interference, quenched caspase reaction. activation (fluorescence interference), % at 20 µM. 1,800 tested, under 10 active. AID 504615;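 active = signal rise of 40% or more at 20 µM, treated as a fluorescence artifact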
Fluor interf inh = counter-screen for Apaf-1 inhibitors: fluorescence interference, dose response; shares compounds with Apaf1 inhib; fluorescence interference counterscreen, Apaf-1 assay format; IC50, µM; 460 tested, under 10 active; AID 588538; call rule not given here
* hit, by the source's call; / = no result given.

SMILES	Apaf1 inhib	GSTO1 inh	Fh CTSL1 inh	PAD4 inh	TDP2 inh	Apaf-1 inh conf2	Rh110 interf inh	others
COc1ccc(C(C)(C)C)cc1NC(=O)CNc1cccc2ccccc12	43.8*	-8.1	2.9	3.2	9.3	28.8	7.0
CC1CC1C(=O)N1CCC(Oc2cccnc2)CC1 (stereo not given)	/	/	/	/	13.9	/	/
COc1ccc(N2CCCN(CC(=O)Nc3ccc(Cl)cc3)CC2)cc1	/	/	/	/	1.9	/	/
COC(=O)[C@@]12CCCCC3=C1N(CCC3)C(=O)[C@H]2CC(=O)NCCC(C)C	/	/	/	/	3.4	/	/
CCCCN1CCN(C2=NC(=O)N(c3ccc(Br)cc3)C(=O)C2)CC1	/	/	/	/	-3.9	/	/
COc1cc(NCc2ccccc2O)c2ncccc2c1	18.3	/	/	/	-2.1	/	/
CC(C)Cn1c(N)c(C(=O)NCC2CCCO2)c2nc3ccccc3nc21 (stereo not given)	65.0*	29.1	2.7	-11.0	7.9	29.5	10.2
COCC(C)N1C(=O)Cc2c1nc(N)c1c(N)nc(N3CCN(c4ccccc4F)CC3)c(C#N)c21 (stereo not given)	96.8*	19.4	5.3	-9.6	-5.0	25.3	5.3
CCC(NC(=O)Cn1c(-c2ccccc2)cc(C(C)=O)c1C)c1ccccc1 (stereo not given)	/	/	/	/	-0.4	/	/
O=C1Nc2ccccc2Nc2ccc([N+](=O)[O-])cc21	43.0*	33.9	-0.1	-10.6	-4.4	32.8	1.5
Cc1ccc(-c2nc(C(=O)NCCCN3CCOCC3)cc3c2[nH]c2ccccc23)cc1	37.9	-27.9	0.7	-7.2	8.4	/	/
C=CCn1c(N)c(C(=O)Nc2ccccc2)c2nc3ccccc3nc21	67.4*	15.0	3.5	-7.8	-3.9	32.8	15.1
O=C(Nc1ccc2c(c1)OCO2)NC1CCN(S(=O)(=O)c2ccc(F)cc2)CC1	/	/	/	/	4.5	/	/
Cc1cc(N)c2cc(NC(=O)/C=C/c3ccccc3Cl)ccc2n1	64.3*	-27.4	0.2	-10.1	/	77.4*	-3.4	Fluor interf inh=>100
COc1ccc(Cl)cc1NC(=O)C(C)N1CCN(C/C=C/c2ccccc2)CC1 (stereo not given)	42.9*	3.2	4.3	2.4	-11.3	14.9	11.0
CC(=O)Nc1cccc(NC(=S)Nc2cccc3ccccc23)c1	96.9*	1.1	-4.4	-4.5	0.5	16.1	0.6
CC(C)(C)c1ccc(C(=O)NNc2cc(N3CCCCC3)nc(N3CCCCC3)n2)cc1	73.4*	5.7	-0.4	-10.4	-0.3	43.5*	0.2	Fluor interf inh=>100
O=C(CC(c1ccc(F)cc1)c1ccco1)N1CCOCC1 (stereo not given)	-0.4	6.6	15.2	-5.2	-4.3	/	/
O=C(O)c1cccc2c1C(=O)c1ccccc1-2	-5.1	-0.4	-0.9	4.3	-5.7	/	/
CCN1CCN(Cc2ccc(NC(=O)c3cc(NC(=O)C(=O)c4c[nH]c5ccccc45)cc(OC)c3)cc2C(F)(F)F)CC1	41.5*	-32.4	-1.3	-2.7	1.1	24.3	1.3
CCc1nnn2c1Cn1c3ccccc3c(=O)n1[C@@H](C)C2	/	/	/	/	-0.1	/	/
COc1ccc(OCC(=O)OCC(=O)NC2CCCCC2C)cc1 (stereo not given)	-15.2	/	/	0.8	1.9	/	/
Cc1nn(-c2ccccc2)c(N2CCCC2)c1/C=C1\N=C(c2ccc(OC(C)C)cc2)OC1=O	51.7*	-0.7	74.0*	-1.3	-4.4	16.9	6.4
CC(CCN1CCC(C(O)(c2ccccc2)c2ccccc2)CC1)Oc1cccc(Cl)c1 (stereo not given)	/	/	/	/	-2.8	/	/
N=c1n(CC(=O)c2ccc(Br)cc2)c2ccccc2n1Cc1ccccc1	53.4*	/	/	-0.2	7.0	-34.4	19.0
CC(=O)N1CCOc2ccc(S(=O)(=O)N(C)c3ccc(C)cc3)cc21	40.5*	2.0	-7.2	-8.9	-7.2	10.8	-0.1
O=C(Cc1cc(=O)[nH][nH]1)N/N=C/c1cccc2ccccc12	53.6*	34.1	3.7	-6.4	-4.8	12.6	-0.9
CCOc1ccc(OCCSc2ccc(S(=O)(=O)N3CCN(C)CC3)cn2)cc1	55.0*	/	/	4.4	-7.2	18.3	5.2
CCCCc1ccc(Nc2nc(CCC)cc(=O)[nH]2)cc1	40.0*	-8.7	6.7	-4.5	4.2	33.8	4.7
